Measurements from different studies.
Lines come from different studies, so protocols differ.
Target: Tau-tubulin kinase 1 (TTBK1, Homo sapiens, UniProt Q5TCY1)
Effect on: enzyme activity
Mode: inhibitor

SMILES | technique | concentration | measurement | result
CN1CC(Oc2cnc(C#N)cc2-c2ccn3nc(NC(=O)C4CC4)cc3c2)C1 |  | 1 µM | inhibition | 1%
COc1cc(Cl)c(C(=O)N[C@@H](CN[C@H]2CC[C@@H](N)CC2)Cc2ccc(C#N)cc2)cc1-c1ccc(CN[C@H](C)c2ccc(C)cc2)o1 |  | 1 µM | remaining activity | 99%
COc1cc(/C=C/C(=O)CC(=O)/C=C/c2ccc(O)c(OC)c2)ccc1O |  | 1 µM | activity vs control | 102%
CC(C)(O)[C@H]1CC[C@H](Nc2ccc3ncc(-c4cccc(C(F)(F)F)c4)n3n2)CC1 |  | 1 µM | remaining activity | 95.8%
Cc1sc(C(=O)NC2COC2)cc1-n1cc(NC(=O)Nc2c(F)cccc2Cl)cn1 |  | 10 µM | remaining activity | 113%
COc1cc(Nc2cnc(C#N)c(O[C@H](C)CN(C)C)n2)ncc1-c1cnn(C)c1 | radiometric | 1 µM | remaining activity | 98%
Cc1ccc(C(=O)NCc2ccsc2)cc1C#Cc1cn(C(C)C)c2ncnc(N)c12 |  | 1 µM | activity vs control | 104%
O=C(Nc1cnn(-c2csc(C(=O)NC3COC3)c2)c1)Nc1c(F)cccc1Cl |  | 5 µM | remaining activity | 82.3%
